Experimental findings from ChEMBL document CHEMBL4007477, “Novel 2-phenyl-4,5,6,7-tetrahydro[b]benzothiophene analogues as selective COX-2 inhibitors: Design, synthesis, anti-inflammatory evaluation, and molecular docking studies” (Bioorg Med Chem Lett, 2017) are described below.

Data set [1] has as its target T1, COX1 (Prostaglandin G/H synthase 1) (Ovis aries, UniProt P05979).
T1 sequence (P05979 whole entry): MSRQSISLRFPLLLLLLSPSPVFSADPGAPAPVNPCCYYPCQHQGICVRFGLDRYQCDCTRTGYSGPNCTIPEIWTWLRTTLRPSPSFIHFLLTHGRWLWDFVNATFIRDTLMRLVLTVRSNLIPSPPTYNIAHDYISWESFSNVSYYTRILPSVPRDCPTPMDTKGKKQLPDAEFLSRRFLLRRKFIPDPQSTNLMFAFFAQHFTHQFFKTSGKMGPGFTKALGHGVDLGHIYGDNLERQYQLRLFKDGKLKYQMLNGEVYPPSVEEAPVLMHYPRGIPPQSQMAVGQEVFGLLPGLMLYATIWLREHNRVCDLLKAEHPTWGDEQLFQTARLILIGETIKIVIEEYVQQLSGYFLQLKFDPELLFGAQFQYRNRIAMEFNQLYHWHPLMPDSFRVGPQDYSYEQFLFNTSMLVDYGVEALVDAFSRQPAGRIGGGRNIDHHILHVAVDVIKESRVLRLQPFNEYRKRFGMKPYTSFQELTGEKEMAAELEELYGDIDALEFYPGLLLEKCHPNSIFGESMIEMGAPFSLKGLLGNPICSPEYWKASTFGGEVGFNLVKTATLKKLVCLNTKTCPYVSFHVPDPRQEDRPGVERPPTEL
Nature of the data set: Inhibition of ovine COX1 at 60 uM using arachidonic acid as substrate preincubated for 5 mins followed by substrate addition measured after 2 mins by ADHP probe-based fluorescence assay relative to control. To be noted: sheep, ovine COX1 enzyme.

The target of data set [2] is T2, Prostaglandin G/H synthase 2 (Homo sapiens) (UniProt P35354).
T2 sequence (whole entry): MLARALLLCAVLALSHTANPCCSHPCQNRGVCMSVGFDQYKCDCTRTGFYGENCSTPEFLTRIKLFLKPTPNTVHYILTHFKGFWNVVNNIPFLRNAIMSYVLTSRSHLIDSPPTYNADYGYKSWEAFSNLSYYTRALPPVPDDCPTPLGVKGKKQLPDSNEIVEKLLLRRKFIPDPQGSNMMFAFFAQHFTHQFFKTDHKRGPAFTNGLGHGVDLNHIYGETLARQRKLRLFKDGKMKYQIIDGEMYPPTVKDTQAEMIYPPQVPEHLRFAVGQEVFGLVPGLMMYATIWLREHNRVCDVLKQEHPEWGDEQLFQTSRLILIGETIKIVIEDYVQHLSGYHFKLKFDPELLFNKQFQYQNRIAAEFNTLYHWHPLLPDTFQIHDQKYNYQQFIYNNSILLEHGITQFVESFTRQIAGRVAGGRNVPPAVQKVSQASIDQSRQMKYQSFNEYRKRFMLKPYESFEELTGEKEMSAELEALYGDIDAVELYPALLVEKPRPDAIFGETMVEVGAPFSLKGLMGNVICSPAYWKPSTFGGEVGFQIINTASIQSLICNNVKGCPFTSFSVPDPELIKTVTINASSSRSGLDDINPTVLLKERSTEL
As to conditions: at 60 µM.

Data set [3] concerns Rattus norvegicus. Nature of the data set: Antiinflammatory activity in carrageenan-induced Wistar rat paw edema model assessed as rise in paw volume at 150 ug/kg administered 1 hr followed by carrageenan challenge measured at 30 mins by plethysmometer (reference value: 49.5%). Format: functional. Background: Carrageenan injected into the paw causes an acute inflammation.
Data set [4] relates to Rattus norvegicus. Nature of the data set: Antiinflammatory activity in carrageenan-induced Wistar rat paw edema model assessed as rise in paw volume at 150 ug/kg administered 1 hr followed by carrageenan challenge measured at 60 mins by plethysmometer (reference value: 52.8%). Format: functional.
The subject of data set [5] is Rattus norvegicus. Nature of the data set: Antiinflammatory activity in carrageenan-induced Wistar rat paw edema model assessed as rise in paw volume at 150 ug/kg administered 1 hr followed by carrageenan challenge measured at 180 mins by plethysmometer (reference value: 60.1%). Format: functional.
In data set [6] the test system is Rattus norvegicus. Nature of the data set: Antiinflammatory activity in carrageenan-induced Wistar rat paw edema model assessed as rise in paw volume at 150 ug/kg administered 1 hr followed by carrageenan challenge measured at 360 mins by plethysmometer (reference value: 49.3%). Format: functional.
Data set [7] in a line: Cytotoxicity against mouse RAW264.7 cells assessed as cell viability at 80 uM after 24 hrs by MTT assay relative to control. Format: cell-based. To be noted: read-out: Activity. Summed up: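 MTT viability in RAW 264.7 cells after 24 h exposure to 5, 10, 20, 40, 80 and 160 µM compound.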
Background: Tetrazolium assays rely on reduction of a dye to a coloured formazan, in cell work by metabolically active cells.

Data set [8] addresses T3, Prostaglandin G/H synthase 1 (Ovis aries, UniProt P05979).
T3 sequence (P05979 whole entry): T1 sequence (P05979 whole entry)
Nature of the data set: Inhibition of ovine COX1 using arachidonic acid as substrate preincubated for 5 mins followed by substrate addition measured after 2 mins by ADHP probe-based fluorescence assay.

The target in data set [9] is T4, Prostaglandin G/H synthase 2 (Homo sapiens, UniProt P35354).
T4 sequence (P35354 whole entry): T2 sequence (whole entry)
Nature of the data set: Inhibition of human recombinant COX2 using arachidonic acid as substrate preincubated for 5 mins followed by substrate addition measured after 2 mins by ADHP probe-based fluorescence assay.

Data set [10] can be described thus: Selectivity index, ratio of IC50 for ovine COX1 to IC50 for human recombinant COX2. Put shortly:
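Selectivity index computed as COX-1 IC₅₀ / COX-2 IC₅₀, using ovine COX-1 and human recombinant COX-2. Each IC₅₀ is a mean of two determinations.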

`O=Cc1ccc(OC(=O)c2c(-c3ccccc3)sc3c2CCCC3)cc1`: in data set [1], the inhibition (commonly how much of the control response was suppressed) at 2 min, 60 µM amounted to 11.6%. For the same compound, the inhibition in [2] turned out to be 10.7%.

For `COC(=O)Cc1ccc(OC(=O)c2c(-c3ccccc3)sc3c2CCCC3)cc1`, the inhibition at 2 min, 60 µM in data set [1] turned out to be 7.81%. For the same compound, in data set [2], the inhibition worked out at 15%.

As to `CC(C)(C)c1ccc(OC(=O)c2c(-c3ccccc3)sc3c2CCCC3)cc1`, in data set [1], the inhibition at 2 min, 60 µM turned out to be 8.1%. The same compound had an inhibition in [2] of 3.1%.

In turn, `N#Cc1ccc(OC(=O)c2c(-c3ccccc3)sc3c2CCCC3)cc1` gave an inhibition at 2 min, 60 µM in data set [1] of 76%. For the same compound, the Activity in data set [3] was found to be 13.6%; in data set [4], 22%; in [5] it was 21.4%; in data set [6], 28.5%. The same compound registered an inhibition in [2] of 83.7%.

In [1], `O=C(Oc1ccc(Br)cc1)c1c(-c2ccccc2)sc2c1CCCC2` came in with an inhibition at 2 min, 60 µM of 35.5%. In data set [2], this compound displayed an inhibition of 18.5%.

With `Nc1ccc(OC(=O)c2c(-c3ccccc3)sc3c2CCCC3)cc1`, the inhibition at 2 min, 60 µM in [1] came out at 88.3%. The Activity in [3] is listed as 29%; in [4] it was 33.1%; in [5], 44.9%; in [6], 39.9%. In [2], this compound displayed an inhibition of 32.3%.

As for `O=C(Oc1ccc([N+](=O)[O-])cc1)c1c(-c2ccccc2)sc2c1CCCC2`, in [1], the inhibition at 2 min, 60 µM amounted to 19.3%. Besides, in [2], the inhibition came to 16.5%.

`Cc1ccc(OC(=O)c2c(-c3ccccc3)sc3c2CCCC3)cc1`: in data set [1], the inhibition at 2 min, 60 µM was 64%. For the same compound, the inhibition in [2] was determined as 47.2%.

On to `NC(=O)Cc1ccc(OC(=O)c2c(-c3ccccc3)sc3c2CCCC3)cc1`, for which the inhibition at 2 min, 60 µM in [1] amounted to 1.43%. This compound also came in with an inhibition in [2] of 38.3%.

In turn, `COc1ccc(OC(=O)c2c(-c3ccccc3)sc3c2CCCC3)cc1` gave an inhibition at 2 min, 60 µM in data set [1] of 10.7%. In addition, the inhibition in data set [2] was 41%.

Consider `Cc1ccc(-c2cc(C(F)(F)F)nn2-c2ccc(S(N)(=O)=O)cc2)cc1` [CELECOXIB], for which, in data set [7], the viability at 24 h, 80 µM came out at 33.9%. Moreover, the Activity amounted to 5.8% in data set [3], 16.2% in data set [4], 19.7% in data set [5] and 26.6% in data set [6].

On to `CC(=O)Nc1ccc(OC(=O)c2c(-c3ccccc3)sc3c2CCCC3)cc1`, for which the inhibition at 2 min, 60 µM in data set [1] is 36.8%. The IC50 (commonly the concentration that gives 50% inhibition) is 68.8 µM in data set [8] and 1400 nM in data set [9]. Moreover, the Ratio IC50 in data set [10] stood at 48.8. In addition, the viability at 24 h, 80 µM in data set [7] came out at 41.3%. Further, the Activity in data set [3] is on record as 10.6%; in [4] it was 30.2%; in data set [5] it was 27%; in data set [6], 37%. The compound further returned an inhibition in [2] of 75.7%.

`NS(=O)(=O)c1ccc(OC(=O)c2c(-c3ccccc3)sc3c2CCCC3)cc1` showed an inhibition at 2 min, 60 µM in data set [1] of 69.3%. Also, the IC50 in data set [8] came out at 37 µM; in data set [9] it was 670 nM. Further, the Ratio IC50 in data set [10] amounted to 54.7. Further, the viability at 24 h, 80 µM in data set [7] came to 83.7%. Further, the Activity is given as 21.4% in data set [3], 21.6% in data set [4], 21.1% in data set [5] and 31.3% in data set [6]. This compound also yielded an inhibition in [2] of 89.4%.

`CC(=O)c1cccc(OC(=O)c2c(-c3ccccc3)sc3c2CCCC3)c1`: the inhibition at 2 min, 60 µM in data set [1] is 73.5%. Further, the values for the half-maximal inhibitory concentration (IC50) in data set [8] and in data set [9] were 29.6 µM and 310 nM, respectively. For the same compound, in [10], the Ratio IC50 is 92.7. Moreover, the viability at 24 h, 80 µM in data set [7] was found to be 64.5%. The Activity in data set [3] is reported as 28.9%; in data set [4] it was 30.8%; in [5], 30.5%; in [6], 30.3%. Moreover, the inhibition in data set [2] came out at 93.5%.

Take `COC(=O)c1ccc(OC(=O)c2c(-c3ccccc3)sc3c2CCCC3)cc1`: the inhibition at 2 min, 60 µM in data set [1] was determined as 68.9%. In addition, the inhibition in data set [2] turned out to be 56.5%.

In turn, `O=C(Oc1ccccc1)c1c(-c2ccccc2)sc2c1CCCC2` had an inhibition at 2 min, 60 µM in [1] of 47.1%. Further, the IC50 in [8] was 61.2 µM; in data set [9] it was 330 nM. In addition, the Ratio IC50 in [10] was determined as 184. In addition, in [7], the viability at 24 h, 80 µM came out at 50.8%. The Activity in [3] worked out at 10.6%; in [4], 30.2%; in data set [5], 27%; in data set [6], 37%. In data set [2], this compound yielded an inhibition of 97.6%.

`CC(=O)c1ccc(OC(=O)c2c(-c3ccccc3)sc3c2CCCC3)cc1` came in with an inhibition at 2 min, 60 µM in [1] of 10.3%. Further, the Activity came to 24.7% in data set [3], 37.1% in data set [4], 55.2% in [5] and 54.2% in [6]. Moreover, in data set [2], the inhibition was found to be 8.04%.

`O=C(Oc1ccc(Cl)cc1)c1c(-c2ccccc2)sc2c1CCCC2` displayed an inhibition at 2 min, 60 µM in data set [1] of 72.4%. The inhibition in data set [2] came out at 36.8%.
